In PMC3509950 (Journal of nuclear medicine : official publication, Society …, 2012):

What was measured:
[1] = Plasma kinetics of FAA during 5-min intravenous infusion in unanesthetized mice; format: in vivo, C57BL/6J male mice; conditions: for plasma area under the curve: 5-min intravenous infusion, mice
Summary of the method: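 Male C57BL/6J mice, 2–3 mo, unanesthetized after 3 h recovery at 37°C. Test compound (0.3 or 1.6 nmol per mouse) in HEPES–fatty acid-free BSA (50 mg/mL, pH 7.4) was infused intravenously at variable rate for 5 min. Arterial plasma was sampled at 0–4.9 min, Folch-extracted, pentafluorobenzyl-derivatized, and analysed by NCI GC/MS against a 17:0 internal standard. AUC was derived by trapezoidal integration; n = 2–3.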

[2] = Incorporation of infused FAA into brain lipids of unanesthetized mice; format: in vivo, C57BL/6J male mice

O=C(O)CCC/C=C\C/C=C\C/C=C\C/C=C\CCCCCF [FAA, 20-Fluoroarachidonic Acid]
FAA concentration in plasma over time ([1]; 0.3 or 1.6 nmol infused intravenously over 5 min, Fig. 1): increased over time in a dose-dependent manner | plasma area under the curve ([1]; high dose (1.6 nmol)): 0.236 ± 0.0189 µM·h | plasma area under the curve ([1]; low dose (0.3 nmol)): 0.0297 ± 0.0217 µM·h | FAA concentration within brain phospholipids (rank order) ([2]; both doses, end of 5-min infusion, Fig. 2A): highest in PtdIns and ChoGlp, followed by EtnGlp and PtdSer | incorporation coefficient k*, high versus low infusion dose ([2]; brain lipids, 0.3 vs 1.6 nmol, Fig. 3): lower for the high-infusion dose than for the low-infusion dose | FAA detected in brain UFA, triglyceride and cholesteryl ester fractions ([2]; end of 5-min infusion, mouse brain): < 0.01 nmol/g
